Screens as filed in PubChem.
STAT1 inh = inhibitors of IFN-gamma induced STAT1 signaling | NIH 3T3 STAT1-luciferase reporter, luminescence | inhibition, % at 5.5 µM | AID 920 | 0.35% of 200,000 active;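 active means inhibition above a set limit, the mean inhibition across all tested compounds plus 3 SD, cut at about 34% in these data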;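 further: 0% = IFN-gamma with DMSO and 100% = IFN-gamma with 300 µM nifuroxazide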
FLuc act counter = firefly luciferase counter-screen for stimulation assays | P08659 | ATPlite luciferase biochemical, luminescence, 10 min; 0 = ATP-free wells, 1 = DMSO control | activation factor at 10 µM | 200,000 tested, under 10 active | AID 1027;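 active means luciferase activation factor, scaled between plate controls, of at least 2 with compound at 10 µM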
Target sequence (P08659 whole entry, looked up): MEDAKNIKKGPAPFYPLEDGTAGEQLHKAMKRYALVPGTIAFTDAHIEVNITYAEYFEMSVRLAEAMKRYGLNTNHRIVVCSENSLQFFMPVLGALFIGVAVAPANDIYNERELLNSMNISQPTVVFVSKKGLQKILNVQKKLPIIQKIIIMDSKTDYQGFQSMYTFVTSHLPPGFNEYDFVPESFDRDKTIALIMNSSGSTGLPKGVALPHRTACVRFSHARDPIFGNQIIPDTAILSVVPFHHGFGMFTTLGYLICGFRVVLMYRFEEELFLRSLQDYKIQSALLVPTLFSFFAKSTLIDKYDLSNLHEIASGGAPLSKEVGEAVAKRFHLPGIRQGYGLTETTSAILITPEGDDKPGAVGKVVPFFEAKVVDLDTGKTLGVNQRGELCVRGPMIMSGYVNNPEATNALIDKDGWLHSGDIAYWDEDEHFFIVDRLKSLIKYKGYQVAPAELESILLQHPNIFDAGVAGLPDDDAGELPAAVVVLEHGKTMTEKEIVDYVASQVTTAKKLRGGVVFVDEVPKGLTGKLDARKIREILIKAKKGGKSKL
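Assay system: Luciferase/luciferin reagent mix; Medium: PBS as buffer for the ATP substrate; Dosing: test compounds dosed from 2 mM stocks in 100% DMSO; Times: 10 min, room temperature; Signal: luminescence from luciferase reaction; Read-out: luciferase activation; Controls: No-ATP low control, compound-free enzyme-plus-ATP high control.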
STAT1 act = increases IFN-gamma driven STAT1 reporter signal; NIH 3T3 STAT1-luciferase reporter, luminescence; 100% = IFN-gamma alone, no compound; activation (% of control), % at 5.5 µM; 2.6% of 200,000 active; AID 932;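 active means activation above the screen-wide mean activation plus 3 SD, cut at about 130% in these data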;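 further: raw ratio to IFN-gamma control signal so 100% means no change and 0% no light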
STAT3 inh = reduces IL-6 driven STAT3 reporter signal. AID 862. 0.89% of 190,000 active. U3A cells, IL-6 STAT3-luciferase reporter, luminescence; host cell line lacks STAT1. inhibition, % at 5.5 µM;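 active means inhibition above the mean inhibition across all screened compounds plus 3 SD, cut at about 44% in these data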;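 further: 0% = DMSO only wells and 100% = 100 µM nifuroxazide control wells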
STAT3 act = STAT3 signaling activation. AID 871. U3A cells, IL-6 STAT3-luciferase reporter, luminescence; 100% = signal with IL-6 EC80 alone. activation (% of control), % at 5.6 µM. 0.91% of 190,000 active;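 active means activation above the screen-wide mean of compound activation plus 3 SD, cut at about 130% in these data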;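 further: 0% = background luminescence of wells with medium and substrate only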
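System – human U3A cells carrying STAT3-luciferase construct · Probe or stimulus – Interleukin-6, 33 ng/mL · Schedule – compound 1 h, then IL-6 6 h at 37 °C · Signal – luminescence from STAT3-driven luciferase reporter · Evaluation – percent of IL-6-only median luminescence · Benchmarks – IL-6-only high control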
FLuc inhib CS = Photinus pyralis luciferase inhibition counter-screen; P08659; ATPLite firefly luciferase biochemical luminescence, 10 min; inhibition, % at 10 µM; 1.5% of 200,000 active; AID 1006;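 active means inhibition above about 50% when tested at 10 µM, limit read from the data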
Starred values were filed as active, the others as inactive. Shown are actives, neighbours in structure and some others; about 4.9% of the full set was active somewhere.

SMILES | STAT1 inh | FLuc act counter | STAT1 act | STAT3 inh | STAT3 act | FLuc inhib CS
O=C(NCCC(=O)N1CCN(c2ncccn2)CC1)c1ccccc1Cl | -4.6 | 1.1 | 104.2 | -13.5 | 109.7 | -6.9
COc1ccc(-n2nc3cc(C)c(N)c(Br)c3n2)cc1 | -73.1 | 0.6 | 167.8* | -68.6 | 165.3* | 41.4
O=C(NCCCN1CCOCC1)c1ccc(Cl)s1 | -3.2 | 1 | 102.9 | 6.1 | 99.6 | -4.0
Cn1ccs/c1=N\C(=O)Nc1ccccc1 | -48.7 | 0.6 | 141.4* | 14.4 | 92.0 | 35.4
O=C(NC1CCCCC1)N1CCN(Cc2ccco2)CC1 | -1.3 | 1 | 100.4 | 5.5 | 105.7 | -3.4
Cc1ccsc1C1Nc2ccccc2-c2nc3ccccc3n21 (stereo not drawn) | -32.7 | 1 | 129.1* | -0.6 | 100.8 | 0.1
COc1ccc(N/C=C\C(=O)c2ccc(C)cc2)cc1OC | -49.3 | 0.8 | 142.6* | 7.5 | 98.9 | 16.1
Oc1ccc(NC(=S)N=Nc2c(O)[nH]c3ccccc23)cc1 | -48.1 | 1 | 144.6* | 20.8 | 88.9 | -4.4
CN(CCC1CCCCO1)C(=O)CCc1nnc(CCCCc2ccccc2)o1 (stereo not drawn) | 3.7 | 1.1 | 96.4 | 6.5 | 99.4 | -5.3
COc1ccc(-c2nnc(Nc3nc4c(OC)cccc4s3)o2)c(OC)c1 | -10.1 | 0.8 | 108.3 | -10.8 | 114.9 | 21.6
O=C(CCSc1nnc(-c2ccco2)o1)Nc1ccc(F)cc1 | 12.8 | 1 | 89.4 | 6.3 | 98.9 | -2.9
Cc1nc(NC(=O)c2cc3c(s2)CCCCC3)sc1C(=O)N(C)C | -34.8 | 1.1 | 132.0* | 13.6 | 89.6 | -7.6
CCOC(=O)c1sc(NC(=O)C2CCC2)cc1C | -19.7 | 0.5 | 120.4 | 2.0 | 102.6 | 50.1*
O=C(NCCN1C(=O)S/C(=C\c2ccc(F)cc2)C1=O)c1cccc(S(=O)(=O)N2CCOCC2)c1 | 4.6 | 1 | 95.9 | -3.5 | 102.9 | 2.8
CC(C)(C)c1ccc(NC(=O)C(=O)C2C(=O)Nc3ccccc32)cc1 (stereo not drawn) | -3.6 | 0.6 | 103.2 | -9.9 | 114.0 | 38.4
COc1cc(C2Nc3ccccc3C(=O)N2c2ccccc2)ccc1O (stereo not drawn) | -17.0 | 1 | 114.5 | -37.9 | 133.0* | 2.1
O=C(/C=C/c1cccs1)Nc1scc(-c2ccccc2)c1C(=O)O | -0.1 | 0.2 | 98.6 | 33.0 | 74.7 | 80.7*
COc1ccc(S(=O)(=O)N2CC(O)C[C@H]2C(=O)OCC(=O)N2CCCCCC2)cc1 (stereo partly drawn) | -45.8 | 1 | 139.0* | -13.5 | 111.8 | -4.4
COc1cccc(Nc2nc(-c3ccc(O)cc3)cs2)c1 | -22.4 | 1 | 120.2 | 13.2 | 92.2 | 0.5
COc1cc2c(cc1OC)C(c1ccc3c(c1)OCO3)C1=C(CC(C)(C)CC1=O)N2 (stereo not drawn) | 5.9 | 1 | 94.6 | 9.9 | 94.9 | -2.2
Cc1ccc(NC(=S)c2ccccc2)cc1 | -44.0 | 0.7 | 139.2* | -0.3 | 99.5 | 34.9
Fc1ccc2c(c1)[C@H]1OCC[C@H]1[C@@H](c1ccco1)N2 | -3.7 | 1.1 | 103.4 | 3.0 | 101.0 | -5.2
CC(C)CCNC(=O)c1cccc(S(=O)(=O)N2CCc3ccccc32)c1 | -0.6 | 1.1 | 100.6 | 4.5 | 99.1 | -8.0
O=C1c2ccccc2C(=O)N1CC1c2ccccc2CCN1C(=O)C1CCCCC1 (stereo not drawn) | 14.1 | 1 | 87.0 | -1.1 | 106.2 | -0.2
CCOc1ccc(NC(=O)CN2C(=O)NC(CCSC)C2=O)cc1 (stereo not drawn) | -7.0 | 1 | 106.5 | -4.2 | 107.9 | 0.0
COc1ccc(C2NC(=O)CS2)cc1OC (stereo not drawn) | -5.5 | 1.1 | 105.0 | -9.3 | 109.7 | -12.0
C/C(=N\NC(=O)CSc1nc(C)cc(C)n1)c1cccc([N+](=O)[O-])c1 | 7.3 | 1 | 93.4 | -8.6 | 102.8 | -3.4
CC1(C)CC(=O)C2=C(C1)N(c1cccnc1)C(N)=C(C#N)C2c1cccs1 (stereo not drawn) | 1.0 | 1 | 99.2 | 3.7 | 100.2 | -3.2
